Results as given in ChEMBL document CHEMBL3992564, “Design and synthesis of novel, potent and selective hypoxanthine analogs as adenosine A1 receptor antagonists and their biological evaluation” (Bioorg Med Chem, 2017).
Values after ≈ are worked out from the molar mass of the structure shown.

Key:
Adenosine receptor A1 [1] = biological target: T1, Adenosine receptor A1 (Homo sapiens, UniProt P30542); assay: Displacement of [3H]DPCPX from human adenosine A1 receptor expressed in HEK293 cell membranes after 90 mins
T1 sequence (P30542 whole entry): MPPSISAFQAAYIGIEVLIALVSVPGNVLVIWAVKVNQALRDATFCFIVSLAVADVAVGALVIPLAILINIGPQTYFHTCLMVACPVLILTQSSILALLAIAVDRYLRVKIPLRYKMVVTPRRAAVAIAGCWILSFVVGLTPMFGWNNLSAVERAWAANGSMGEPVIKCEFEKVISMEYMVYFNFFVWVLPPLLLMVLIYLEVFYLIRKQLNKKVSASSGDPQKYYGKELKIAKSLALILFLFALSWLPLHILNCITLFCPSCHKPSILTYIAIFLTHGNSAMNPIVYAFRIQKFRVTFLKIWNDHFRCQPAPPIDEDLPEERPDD

Adenosine receptor A1 [2] = biological target: T1, Adenosine receptor A1; assay: Antagonist activity at human adenosine A1 receptor expressed in HEK293 cells assessed as reduction in CPA-mediated inhibition of forskolin-stimulated cAMP level preincubated for 15 mins followed by CPA treatment for 15 mins and subsequent addition of forskolin measured after 30 mins by HTRF assay; format: functional, cell-based
[3] = Thermodynamic solubility of the compound in pH 2 solution; format: physicochemical; details: read-out: Therm_solubility
[4] = Metabolic stability in rat liver microsomes assessed as parent compound remaining measured after 30 mins in presence of NADPH; format: ADME, microsome; details: read-out: Stability
Liver [5] = assay: Metabolic stability in rat liver microsomes assessed as metabolic rate measured after 30 mins in presence of NADPH; format: ADME, microsome; details: 0.5 h
[6] = Clearance in Wistar rat at 3 mg/kg, iv by LC-Ms/MS analysis; format: ADME, organism-based; details: in vivo
In short: (§1)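 Male Wistar rats (230 ± 15 g), fasted overnight with water available. IV dose of 3 mg/kg given by tail vein as a solution (0.6 mg/mL, 5 mL/kg). PO dose of 5 mg/kg given by gavage as a suspension. Blood was collected into K2EDTA at 0.008 (IV only) to 24 h and plasma was spun off. Samples were precipitated with acetonitrile and run on LC/MS/MS. Parameters came from non-compartmental analysis of individual animals, mean of n = 4.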

[7] = Thermodynamic solubility of the compound in pH 4 solution; format: physicochemical; details: read-out: Therm_solubility
[8] = Metabolic stability in human liver microsomes assessed as parent compound remaining measured after 30 mins in presence of NADPH; format: ADME, microsome; details: read-out: Stability
CYP3A4 = CYP3A4 (Homo sapiens, UniProt P08684); assay: Inhibition of CYP3A4 (unknown origin) at 5 uM relative to control; format: ADME
Sequence of CYP3A4 (P08684 whole entry): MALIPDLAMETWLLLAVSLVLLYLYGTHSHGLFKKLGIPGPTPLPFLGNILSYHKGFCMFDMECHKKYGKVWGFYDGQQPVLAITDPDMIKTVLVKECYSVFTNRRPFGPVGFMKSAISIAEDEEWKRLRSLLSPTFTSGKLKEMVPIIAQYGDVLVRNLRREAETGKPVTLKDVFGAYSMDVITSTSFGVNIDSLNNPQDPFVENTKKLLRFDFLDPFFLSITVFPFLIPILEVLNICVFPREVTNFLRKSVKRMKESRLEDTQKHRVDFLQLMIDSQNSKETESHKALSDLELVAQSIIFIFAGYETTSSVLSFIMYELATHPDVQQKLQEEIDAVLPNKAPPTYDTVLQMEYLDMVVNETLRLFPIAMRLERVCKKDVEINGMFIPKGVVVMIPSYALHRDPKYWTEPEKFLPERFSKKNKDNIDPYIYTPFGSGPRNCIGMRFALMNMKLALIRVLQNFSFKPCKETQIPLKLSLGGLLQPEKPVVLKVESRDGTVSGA

[9] = Volume of distribution at steady state in Wistar rat at 3 mg/kg, iv by LC-Ms/MS analysis; format: ADME, organism-based; details: in vivo, read-out: Vdss
In short: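 Male Wistar rats (230 ± 15 g), fasted overnight with water available. IV dosing at 3 mg/kg by tail vein as solution (0.6 mg/mL, 5 mL/kg). PO dosing at 5 mg/kg by oral gavage. Serial blood sampling into K2EDTA from 0.008 (IV only) to 24 h. Plasma precipitated with acetonitrile containing internal standard and analysed by LC/MS/MS. Non-compartmental parameters calculated per animal; values are means of n = 4.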

Liver [10] = assay: Metabolic stability in human liver microsomes assessed as metabolic rate measured after 30 mins in presence of NADPH; format: ADME, microsome; details: 0.5 h
CYP2D6 = CYP2D6 (Homo sapiens, UniProt P10635); assay: Inhibition of CYP2D6 (unknown origin) at 5 uM relative to control; format: ADME
Sequence of CYP2D6 (P10635 whole entry): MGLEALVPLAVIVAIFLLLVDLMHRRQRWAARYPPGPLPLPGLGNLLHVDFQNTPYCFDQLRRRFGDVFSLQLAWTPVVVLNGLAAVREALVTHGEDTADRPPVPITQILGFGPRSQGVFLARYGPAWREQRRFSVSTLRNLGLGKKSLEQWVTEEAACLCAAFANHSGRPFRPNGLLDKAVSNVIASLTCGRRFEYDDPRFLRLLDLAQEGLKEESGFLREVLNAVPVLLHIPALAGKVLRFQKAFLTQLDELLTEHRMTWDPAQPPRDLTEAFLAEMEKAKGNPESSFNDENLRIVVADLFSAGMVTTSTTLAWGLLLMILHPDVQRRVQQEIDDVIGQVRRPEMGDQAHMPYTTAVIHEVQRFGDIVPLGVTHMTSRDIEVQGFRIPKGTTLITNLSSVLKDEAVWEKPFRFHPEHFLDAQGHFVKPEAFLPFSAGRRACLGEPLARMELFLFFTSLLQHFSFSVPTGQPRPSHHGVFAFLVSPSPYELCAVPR

CYP1A2 = biological target: T2, CYP1A2 (Homo sapiens, UniProt P05177); assay: Inhibition of CYP1A2 (unknown origin) at 5 uM relative to control; format: ADME
T2 sequence (P05177 whole entry): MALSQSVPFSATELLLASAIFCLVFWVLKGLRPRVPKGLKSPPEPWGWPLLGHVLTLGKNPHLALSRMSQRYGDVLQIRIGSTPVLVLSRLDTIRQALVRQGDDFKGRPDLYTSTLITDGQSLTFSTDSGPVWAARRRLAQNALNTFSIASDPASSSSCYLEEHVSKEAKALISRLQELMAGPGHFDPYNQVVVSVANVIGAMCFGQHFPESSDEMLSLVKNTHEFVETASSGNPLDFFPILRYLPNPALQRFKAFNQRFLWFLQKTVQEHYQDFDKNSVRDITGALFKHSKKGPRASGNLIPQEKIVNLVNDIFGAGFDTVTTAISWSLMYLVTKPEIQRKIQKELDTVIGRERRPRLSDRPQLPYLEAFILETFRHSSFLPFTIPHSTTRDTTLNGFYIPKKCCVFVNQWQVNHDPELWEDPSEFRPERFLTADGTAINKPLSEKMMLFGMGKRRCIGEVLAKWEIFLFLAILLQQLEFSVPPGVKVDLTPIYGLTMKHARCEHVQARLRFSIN

Adenosine receptor A2b = biological target: T3, Adenosine receptor A2b (Homo sapiens, UniProt P29275); assay: Antagonist activity at human adenosine A2B receptor expressed in HEK293 cells assessed as reduction in NECA-induced increase in cAMP level preincubated for 15 mins followed by NECA addition measured after 15 mins by HTRF assay; format: functional, cell-based
T3 sequence (P29275 whole entry): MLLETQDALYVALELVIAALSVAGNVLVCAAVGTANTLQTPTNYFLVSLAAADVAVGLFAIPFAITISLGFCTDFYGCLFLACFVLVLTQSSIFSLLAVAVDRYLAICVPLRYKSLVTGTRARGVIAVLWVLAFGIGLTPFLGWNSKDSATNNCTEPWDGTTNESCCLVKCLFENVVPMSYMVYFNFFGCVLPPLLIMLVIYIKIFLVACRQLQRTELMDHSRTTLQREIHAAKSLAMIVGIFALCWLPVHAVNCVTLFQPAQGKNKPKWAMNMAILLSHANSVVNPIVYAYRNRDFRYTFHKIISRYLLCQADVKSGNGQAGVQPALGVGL
In short: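 Overnight HEK-A1 or HEK-A2B cultures were treated with 1 U/mL ADA for 90 min at 37°C. Compound was added for 15 min, then agonist for 15 min (1 nM CPA for A1; 70 nM NECA for A2B) at room temperature in incomplete DMEM with ADA. Rolipram (20 µM) was included for A1 only. cAMP was read by HTRF.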

[11] = AUC (0 to t) in Wistar rat at 3 mg/kg, iv by LC-Ms/MS analysis; format: ADME, organism-based; details: in vivo; in short: as §1
[12] = Thermodynamic solubility of the compound in pH 7.4 solution; format: physicochemical; details: read-out: Therm_solubility
[13] = Elimination half life in Wistar rat at 3 mg/kg, iv by LC-Ms/MS analysis; format: ADME, organism-based; details: in vivo, read-out: beta t1/2 (converted); in short: as §1

SMILES	Ki (Adenosine receptor A1 [1]) [nM]	Ki (Adenosine receptor A1 [2]) [nM]	solubility thermodynamic [3] [µM]	remaining at 0.5 h [4] [%]	Drug metabolism (Liver [5]) [nmol/min/mg]	clearance [6] [mL/min/kg]	solubility thermodynamic [7] [µM]	remaining at 0.5 h [8] [%]	inhibition at 5 µM (CYP3A4) [%]	Vd [9] [L/kg]	Drug metabolism (Liver [10]) [nmol/min/mg]	inhibition at 5 µM (CYP2D6) [%]	inhibition at 5 µM (CYP1A2) [%]	Ki (Adenosine receptor A2b) [nM]	AUC(0-t) [11] [µM·h]	solubility thermodynamic [12] [µM]	half-life [13] [min]
CCCn1c(Oc2cccnc2C)nc2nc(C3CCCC3)[nH]c2c1=O	6.6	0.28	2150 (≈ 761 µg/mL)	78	0.07	55	43 (≈ 15.2 µg/mL)	79	0	2	0.06	0	0	560	2.7	38 (≈ 13.4 µg/mL)	30
CCCn1c(Oc2ccc(F)c(F)c2)nc2nc(C3CCCC3)[nH]c2c1=O	23	13	77 (≈ 28.8 µg/mL)	75	0.08	13.6	23 (≈ 8.61 µg/mL)	82	34	1.73	0.05	10	7	> 10000	10.2	17 (≈ 6.36 µg/mL)	124
CCCn1c(-c2cccc(OC)c2)nc2nc(C3CCCC3)[nH]c2c1=O	16	15	614 (≈ 216 µg/mL)	82	0.05	39.2	63 (≈ 22.2 µg/mL)	97	5	1.2	0.03	1	0	650 to 690	3.53	54 (≈ 19 µg/mL)	29.4
